Article PMC3648642 (Journal of medicinal chemistry, 2013)

Columns and labels:
TSPO [1] = biological target: T1, TSPO (Rattus norvegicus, UniProt P16257); assay: Radioligand displacement of 3H-PK 11195 in C6 glioma cell lysate; assay type: binding; settings: for decrease in affinity with respect to parent compound: R2 hydrogen replaced with methyl
[2] = within the first 12 minutes post-administration; cited from earlier work
TSPO [3] = settings: high-affinity TSPO ligand for comparison; cited from earlier work
C6 glioma = assay type: in vivo, Wistar rats
Procedure, shortened: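 C6 glioma-bearing Wistar rats were given the 18F-labelled test compound (radiochemical purity >99%) and imaged by 90-minute dynamic microPET. Time-activity curves were drawn for tumor, normal brain and plasma across eight representative studies. Plasma radiometabolites were analysed by radio-HPLC at 2, 12, 30, 60 and 90 min. Brains were processed post mortem for staining and immunohistochemistry.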

TSPO [4] = biological target: T1, TSPO; assay: Biodistribution and specific binding; assay type: in vivo, rats
Procedure, shortened: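 Normal rats received an infusion of the 18F-labelled test compound (radiochemical purity >99%, specific activity >4203 Ci/mmol). Tissues were harvested 60 minutes after infusion, and their radioactivity was counted. Values are expressed as percentage of injected dose per gram of tissue (%ID/g).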

[5] = Radio-HPLC of radiometabolites in plasma during PET scanning; assay type: in vivo, rat; settings: 2, 12, 30, 60, 90 min
[6] = bolus of non-radioactive 6b (10 mg/kg) at 30 minutes, 60-minute assay

Compound: CCN(CC)C(=O)Cc1c(-c2ccc(OC)cc2)nn2c(C)c(C)c(C)nc12 [Compound 5d]
- decrease in affinity with respect to parent compound (TSPO [1]): approximately 10 fold

Compound: CCN(CC)C(=O)Cc1c(-c2ccc(OCC[18F])cc2)nn2c(C)cc(C)nc12 [^18F-6a, N,N-diethyl-2-(2-(4-(2-[^18F]fluoroethoxy)phenyl)-5,7-dimethylpyrazolo[1,5-a]pyrimidin-3-yl)acetamide]
- metabolism in plasma [2]: up to 30%

Compound: COc1ccccc1CN(C(C)=O)c1cnccc1Oc1ccccc1 [PBR28, N-(2-methoxybenzyl)-N-(4-phenoxypyridin-3-yl)acetamide]
- Ki (TSPO [3]): 4 nM

Compound: CCc1cc(CC)n2nc(-c3ccc(OCCF)cc3)c(CC(=O)N(CC)CC)c2n1 [Compound 6b, 2-(5,7-diethyl-2-(4-(2-fluoroethoxy)phenyl)pyrazolo[1,5-a]pyrimidin-3-yl)-N,N-diethylacetamide]
- enhancement in affinity compared to 6a (DPA-714) (TSPO [1]; TSPO affinity): 36 fold

Compound: CCc1cc(CC)n2nc(-c3ccc(OCC[18F])cc3)c(CC(=O)N(CC)CC)c2n1 [^18F-6b, 2-(5,7-diethyl-2-(4-(2-[^18F]fluoroethoxy)phenyl)pyrazolo[1,5-a]pyrimidin-3-yl)-N,N-diethylacetamide]
- tracer uptake in brain (tumor vs normal brain) (C6 glioma; dynamic PET, 90-minute acquisition): majority of tracer uptake in the brain was localized to the tumor
- clearance from plasma (C6 glioma; time-activity curve, 90-minute dynamic acquisition): quickly cleared from the plasma
- accumulation in brain, testes, skull, and skeletal muscle (TSPO [4]; 60 minutes after infusion): Very minor accumulation
- accumulation in spleen, heart, kidney, and lung (TSPO [4]; 60 minutes after infusion): elevated accumulation
- uptake in liver, colon, small bowel, and stomach (TSPO [4]; 60 minutes after infusion): Moderate uptake
- radioactivity in whole blood or urine (TSPO [4]; 60 minutes post-administration): very little radio-activity
- activity in muscle or liver with displacement (TSPO [4]; [6]): essentially unchanged with displacement
- activity in spleen, heart, kidney, and lung with displacement (TSPO [4]; [6]): reduced to background levels
- activity in urine with displacement (TSPO [4]; [6]): elevated with displacement
- radioactive species detected in plasma [5]: the only radioactive species detected in plasma at all time points

Compound: CCN(CC)C(=O)Cc1c(-c2ccc(OCCF)cc2)nn2c(C)c(C)c(C)nc12 [Compound 6d]
- decrease in affinity with respect to parent compound (TSPO [1]): approximately 10 fold
